In brackets after ≈: the same amount, converted by molar mass.
Key:
Enterobacter cloacae = assay: Evaluated for minimum inhibitory concentration against gram-negative bacteria Enterobacter cloacae HA 2646; assay type: functional
Escherichia coli [1] = assay: Evaluated for minimum concentration needed to produce linear DNA at an intensity relative to oxolinic acid at 10 mg/mL. by gyrase mediated cleavage of DNA in Escherichia coli 560.; assay type: functional; settings: read-out: MIC
Escherichia coli [2] = assay: Evaluated for minimum inhibitory concentration against gram-negative bacteria Escherichia coli Vogel; assay type: functional
Outline: (§1)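 Broth microdilution MIC by standard technique. Values come from duplicate experiments and are stated as accurate to ±50%.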

Klebsiella pneumoniae = assay: Evaluated for minimum inhibitory concentration against gram-negative bacteria Klebsiella pneumoniae MGH-2; assay type: functional; outline: as §1
Pseudomonas aeruginosa [3] = assay: Evaluated for minimum inhibitory concentration against gram-negative bacteria Pseudomonas aeruginosa UI-18; assay type: functional; outline: as §1
Pseudomonas = assay: Evaluated for minimum inhibitory concentration against gram-negative bacteria Pseudomonas rettgeri H1771; assay type: functional; outline: as §1
[4] = Evaluated for minimum inhibitory concentration against […] bacteria […] SV-1; assay type: functional; outline: as §1
Staphylococcus aureus [5] = assay: Evaluated for minimum inhibitory concentration against […] bacteria Staphylococcus aureus H228; assay type: functional; outline: as §1
Staphylococcus aureus [6] = assay: Evaluated for minimum inhibitory concentration against […] bacteria Staphylococcus aureus UC-76; assay type: functional; outline: as §1
Streptococcus pyogenes [7] = assay: Evaluated for minimum inhibitory concentration against gram-positive bacteria Streptococcus pyogenes C203
Enterococcus faecalis = assay: Evaluated for minimum inhibitory concentration against gram-positive bacteria Staphylococcus faecalis MGH-2
Escherichia coli [8] = assay: In vivo protective dose for mouse protection assay in Escherichia coli Vogel after peroral administration; assay type: functional; settings: po, read-out: PD50
Outline: (§2)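 Female Charles River CD-1 mice were given an acute, lethal, systemic infection. A single dose of compound was given at the time of challenge, by the route stated in the line, with 16 animals per dose level. The read-out is the median protective dose (PD50, mg/kg). Per the footnote, values come from 16 animals per test, with a mean variation of ±34%.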

Escherichia coli [9] = assay: In vivo protective dose was determined in mouse protection assay in Escherichia coli Vogel after subcutaneous administration; assay type: functional; settings: sc, read-out: PD50; outline: as §2
Pseudomonas aeruginosa [10] = assay: In vivo protective dose was determined against Pseudomonas aeruginosa UI-18. after peroral administration; assay type: functional; settings: po, read-out: PD50; outline: as §2
Pseudomonas aeruginosa [11] = assay: In vivo protective dose was determined against Pseudomonas aeruginosa UI-18. after subcutaneous administration; assay type: functional; settings: sc, read-out: PD50; outline: as §2
Staphylococcus aureus [12] = assay: In vivo protective dose was determined against Staphylococcus aureus VC76 after peroral administration; assay type: functional; settings: po, read-out: PD50; outline: as §2
Staphylococcus aureus [13] = assay: In vivo protective dose was determined against Staphylococcus aureus VC76. after subcutaneous administration; assay type: functional; settings: sc, read-out: PD50; outline: as §2
Streptococcus pyogenes [14] = assay: In vivo protective dose was determined against Streptococcus pyogenes after peroral administration; settings: po, read-out: PD50
Streptococcus pyogenes [15] = assay: In vivo protective dose was determined against Streptococcus pyogenes after subcutaneous administration; settings: sc, read-out: PD50
Streptococcus pneumoniae [16] = assay: In vivo protective dose was determined against Streptococcus pneumoniae SV-1 after peroral administration; settings: po, read-out: PD50
Streptococcus pneumoniae [17] = assay: In vivo protective dose was determined against Streptococcus pneumoniae SV-1 after subcutaneous administration; settings: sc, read-out: PD50

Row | SMILES | MIC (Enterobacter cloacae) | minimum concentration for gyrase-mediated DNA cleavage (Escherichia coli [1]) | MIC (Escherichia coli [2]) | MIC (Klebsiella pneumoniae) | MIC (Pseudomonas aeruginosa [3]) | MIC (Pseudomonas) | MIC [4] | MIC (Staphylococcus aureus [5]) | MIC (Staphylococcus aureus [6]) | MIC (Streptococcus pyogenes [7]) | MIC (Enterococcus faecalis) | ED50 (Escherichia coli [8]) | ED50 (Escherichia coli [9]) | also measured
1 | CCNCC1CCN(c2c(F)cc3c(=O)c(C(=O)O)cn(C4CC4)c3c2F)C1 (stereo unspecified) [PD-117558] | 0.1 µg/mL (≈ 0.255 µM) | 0.25 µg/mL | 0.05 µg/mL (≈ 0.128 µM) | 0.1 µg/mL (≈ 0.255 µM) | 0.4 µg/mL (≈ 1.02 µM) | 0.2 µg/mL (≈ 0.511 µM) | 0.025 µg/mL (≈ 0.0639 µM) | 0.025 µg/mL (≈ 0.0639 µM) | 0.006 µg/mL (≈ 0.0153 µM) | 0.025 µg/mL (≈ 0.0639 µM) | 0.025 µg/mL (≈ 0.0639 µM) |  |  | 
2 | CCNCC1CCN(c2c(F)cc3c(=O)c(C(=O)O)cn(CC)c3c2F)C1 (stereo unspecified) [MERAFLOXACIN] | 0.2 µg/mL (≈ 0.527 µM) | 2.5 µg/mL | 0.1 µg/mL (≈ 0.264 µM) | 0.2 µg/mL (≈ 0.527 µM) | 1.6 µg/mL (≈ 4.22 µM) | 0.4 µg/mL (≈ 1.05 µM) | 0.1 µg/mL (≈ 0.264 µM) | 0.1 µg/mL (≈ 0.264 µM) | 0.05 µg/mL (≈ 0.132 µM) | 0.1 µg/mL (≈ 0.264 µM) | 0.1 µg/mL (≈ 0.264 µM) |  |  | 
3 | CCn1cc(C(=O)O)c(=O)c2cc(F)c(N3CCC4(CCNC4)C3)c(F)c21 (stereo unspecified) | 0.2 µg/mL (≈ 0.53 µM) | 2.5 µg/mL | 0.1 µg/mL (≈ 0.265 µM) | 0.2 µg/mL (≈ 0.53 µM) | 0.8 µg/mL (≈ 2.12 µM) | 1.6 µg/mL (≈ 4.24 µM) | 0.2 µg/mL (≈ 0.53 µM) | 0.1 µg/mL (≈ 0.265 µM) | 0.05 µg/mL (≈ 0.132 µM) | 0.1 µg/mL (≈ 0.265 µM) | 0.2 µg/mL (≈ 0.53 µM) | > 100 mg/kg | 15 mg/kg | 
4 | O=C(O)c1cn(C2CC2)c2cc(N3CCNCC3)c(F)cc2c1=O [CIPROFLOXACIN] |  |  | 0.025 µg/mL (≈ 0.0754 µM) | 0.025 µg/mL (≈ 0.0754 µM) | 0.1 µg/mL (≈ 0.302 µM) | 0.025 µg/mL (≈ 0.0754 µM) | 0.4 µg/mL (≈ 1.21 µM) | 1.6 µg/mL (≈ 4.83 µM) | 0.1 µg/mL (≈ 0.302 µM) | 0.2 µg/mL (≈ 0.604 µM) | 0.4 µg/mL (≈ 1.21 µM) |  |  | 
5 | O=C(O)c1cn(C2CC2)c2c(F)c(N3CCC4(CCCN4)C3)c(F)cc2c1=O (stereo unspecified) | 0.025 µg/mL (≈ 0.0642 µM) | 0.5 µg/mL | 0.025 µg/mL (≈ 0.0642 µM) | 0.1 µg/mL (≈ 0.257 µM) | 0.2 µg/mL (≈ 0.514 µM) | 0.8 µg/mL (≈ 2.05 µM) | 0.4 µg/mL (≈ 1.03 µM) | 0.05 µg/mL (≈ 0.128 µM) | 0.4 µg/mL (≈ 1.03 µM) | 0.4 µg/mL (≈ 1.03 µM) | 0.4 µg/mL (≈ 1.03 µM) | 4 mg/kg | 1 mg/kg | 
6 | CCn1cc(C(=O)O)c(=O)c2c(F)c(F)c(N3CCC4(CCN(C)C4)C3)c(F)c21 (stereo unspecified) | 0.8 µg/mL (≈ 1.95 µM) | 5 µg/mL | 0.8 µg/mL (≈ 1.95 µM) | 1.6 µg/mL (≈ 3.91 µM) | 6.3 µg/mL (≈ 15.4 µM) | 6.3 µg/mL (≈ 15.4 µM) | 0.8 µg/mL (≈ 1.95 µM) | 0.8 µg/mL (≈ 1.95 µM) | 0.2 µg/mL (≈ 0.489 µM) | 1.6 µg/mL (≈ 3.91 µM) | 1.6 µg/mL (≈ 3.91 µM) | 22 mg/kg | 12.5 mg/kg | 
7 | CCn1cc(C(=O)O)c(=O)c2cc(F)c(N3CCC4(CCNC4)C3)nc21.Cl (stereo unspecified) | 0.8 µg/mL | 5 µg/mL | 0.8 µg/mL | 3.1 µg/mL | 0.8 µg/mL | 12.5 µg/mL | 0.8 µg/mL | 3.1 µg/mL | 0.4 µg/mL | 0.2 µg/mL | 1.6 µg/mL | > 100 mg/kg | 28 mg/kg | 
8 | CCn1cc(C(=O)O)c(=O)c2cc(F)c(N3CCNCC3)cc21 [NORFLOXACIN] | 0.1 µg/mL (≈ 0.313 µM) | 5.2 µg/mL | 0.1 µg/mL (≈ 0.313 µM) | 0.2 µg/mL (≈ 0.626 µM) | 0.8 µg/mL (≈ 2.51 µM) | 0.2 µg/mL (≈ 0.626 µM) | 3.1 µg/mL (≈ 9.71 µM) | 3.1 µg/mL (≈ 9.71 µM) | 0.4 µg/mL (≈ 1.25 µM) | 3.1 µg/mL (≈ 9.71 µM) | 3.1 µg/mL (≈ 9.71 µM) |  |  | 
9 | CCn1cc(C(=O)O)c(=O)c2cc(F)c(N3CCCC4(CCCNC4)C3)nc21 (stereo unspecified) | 25 µg/mL (≈ 64.4 µM) | 50 µg/mL | 12.5 µg/mL (≈ 32.2 µM) | 25 µg/mL (≈ 64.4 µM) | 50 µg/mL (≈ 129 µM) | 100 µg/mL (≈ 257 µM) | 12.5 µg/mL (≈ 32.2 µM) | 6.3 µg/mL (≈ 16.2 µM) | 3.1 µg/mL (≈ 7.98 µM) | 50 µg/mL (≈ 129 µM) | 12.5 µg/mL (≈ 32.2 µM) |  |  | 
10 | CC1COc2c(N3CCC4(CCN(C)C4)C3)c(F)cc3c(=O)c(C(=O)O)cn1c23 (stereo unspecified) | 0.2 µg/mL (≈ 0.498 µM) | 1 µg/mL | 0.025 µg/mL (≈ 0.0623 µM) | 0.1 µg/mL (≈ 0.249 µM) | 0.8 µg/mL (≈ 1.99 µM) | 0.4 µg/mL (≈ 0.996 µM) | 0.2 µg/mL (≈ 0.498 µM) | 0.1 µg/mL (≈ 0.249 µM) | 0.006 µg/mL (≈ 0.0149 µM) | 0.1 µg/mL (≈ 0.249 µM) | 0.1 µg/mL (≈ 0.249 µM) | 14 mg/kg | 4.5 mg/kg | ED50 (Pseudomonas aeruginosa [10]): 200 mg/kg; ED50 (Pseudomonas aeruginosa [11]): 56 mg/kg; ED50 (Staphylococcus aureus [12]): 12.5 mg/kg; ED50 (Staphylococcus aureus [13]): 2.1 mg/kg; ED50 (Streptococcus pyogenes [14]): 31 mg/kg; ED50 (Streptococcus pyogenes [15]): 6 mg/kg; ED50 (Streptococcus pneumoniae [16]): 63 mg/kg; ED50 (Streptococcus pneumoniae [17]): 11.5 mg/kg

Reference: ChEMBL document CHEMBL1125136, “Quinolone antibacterial agents substituted at the 7-position with spiroamines. Synthesis and structure-activity relationships” (1990)
